# In ChEMBL document CHEMBL4152387, “Discovery of a Potent Grp94 Selective Inhibitor with Anti-Inflammatory Efficacy in a Mouse Model of Ulcerative Colitis” (J Med Chem, 2018):
# Active and inactive are the calls of the source. No cut-off for these calls is given here.
# Columns and labels:
# Canis lupus familiaris = species on record: Canis lupus familiaris; assay: Inhibition of FITC-geldanamycin binding to dog GST-tagged GRP94 N41 deletion mutant (69 to 337 residues) expressed in Escherichia coli BL21star (DE3) at 100 uM after 4 hrs by FP assay relative to control
# [1] = Inhibition of FITC-geldanamycin binding to dog GST-tagged GRP94 N41 deletion mutant (69 to 337 residues) expressed in Escherichia coli BL21star (DE3) after 4 hrs by GM-FITC-based FP assay; set-up: species or system Canis lupus familiaris
# [2] = biological target: T1, Heat shock protein HSP 90-alpha (Homo sapiens, UniProt P07900); assay: Inhibition of FITC-geldanamycin binding to human His-tagged HSP90alpha N-terminal domain (1 to 236 residues) expressed in Escherichia coli BL21star (DE3) at 100 uM after 4 hrs by FP assay relative to control
# In short: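 Hsp90αN (15 nM final) with GM-FITC (6 nM final) and compound in HEPES/KCl/MgCl2 buffer pH 7.4 with NP40, DTT, BGG; 4 h at 4 °C in dark; FP at ex 485/em 535 nm; inhibition computed against GM-FITC-only and protein-plus-probe controls; n = 3.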
# Endoplasmin [3] = biological target: Endoplasmin (Canis lupus familiaris, UniProt P41148); assay: Inhibition of FITC-geldanamycin binding to canine GRP94 incubated for 5 hrs by fluorescence polarization assay
# [4] = biological target: T1, Heat shock protein HSP 90-alpha; assay: Inhibition of FITC-geldanamycin binding to HSP90alpha (unknown origin) incubated for 5 hrs by fluorescence polarization assay
# [5] = biological target: T1, Heat shock protein HSP 90-alpha; assay: Inhibition of HSP90alpha in human PANC1 cells assessed as up-regulation of Hsp70 at 1 uM after 36 hrs by Western blot analysis; type: cell-based
# In short: (§1)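 Panc-1 cells treated 36 h; total protein lysate with protease/phosphatase inhibitors; equal protein by BCA on SDS-PAGE, PVDF, Western blot for Hsp70 and Akt, β-actin loading control; AT13387 reference.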
# [6] = biological target: T1, Heat shock protein HSP 90-alpha; assay: Inhibition of HSP90alpha in human PANC1 cells assessed as akt degradation at 1 uM after 36 hrs by Western blot analysis; type: cell-based; in short: as §1
# Heat shock protein HSP90 = Heat shock protein HSP90 (Homo sapiens, UniProt P07900+P08238); assay: Inhibition of FITC-geldanamycin binding to human His-tagged HSP90alpha N-terminal domain (1 to 236 residues) expressed in Escherichia coli BL21star (DE3) after 4 hrs by FP assay relative to control
# Homo sapiens = species on record: Homo sapiens; assay: Selectivity ratio of IC50 for inhibition of human recombinant HSP90alpha expressed in Escherichia coli by fluorescence polarization assay to IC50 for inhibition of GRP94 (unknown origin)
# [7] = biological target: T1, Heat shock protein HSP 90-alpha; assay: Inhibition of human recombinant HSP90alpha expressed in Escherichia coli by fluorescence polarization assay
# Endoplasmin [8] = biological target: Endoplasmin (Homo sapiens, UniProt P14625); assay: Binding affinity to GRP94 N-domain (unknown origin)
# Sequence of Endoplasmin (Homo sapiens, UniProt P14625) (P14625 whole entry): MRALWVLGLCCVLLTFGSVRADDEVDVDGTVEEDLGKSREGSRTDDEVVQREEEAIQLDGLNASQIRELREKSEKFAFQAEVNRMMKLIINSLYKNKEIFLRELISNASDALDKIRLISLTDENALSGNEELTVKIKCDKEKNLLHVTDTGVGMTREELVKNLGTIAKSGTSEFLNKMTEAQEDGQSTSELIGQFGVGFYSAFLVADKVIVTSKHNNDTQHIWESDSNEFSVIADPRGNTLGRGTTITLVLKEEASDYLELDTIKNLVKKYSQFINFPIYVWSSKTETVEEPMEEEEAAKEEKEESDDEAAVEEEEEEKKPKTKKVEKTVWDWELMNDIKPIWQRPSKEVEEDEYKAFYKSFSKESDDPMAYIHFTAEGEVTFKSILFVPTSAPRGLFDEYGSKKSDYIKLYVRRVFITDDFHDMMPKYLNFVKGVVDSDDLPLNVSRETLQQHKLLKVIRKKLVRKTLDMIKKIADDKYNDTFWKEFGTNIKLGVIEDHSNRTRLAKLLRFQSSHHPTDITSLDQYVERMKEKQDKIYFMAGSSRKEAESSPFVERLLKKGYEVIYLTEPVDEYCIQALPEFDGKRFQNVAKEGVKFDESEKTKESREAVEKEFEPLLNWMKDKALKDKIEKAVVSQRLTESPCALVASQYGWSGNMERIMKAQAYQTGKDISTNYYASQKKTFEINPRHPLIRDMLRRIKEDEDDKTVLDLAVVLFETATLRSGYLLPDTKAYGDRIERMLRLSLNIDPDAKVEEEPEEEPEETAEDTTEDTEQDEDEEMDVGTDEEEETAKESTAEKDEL
# Sequence of Endoplasmin (Canis lupus familiaris, UniProt P41148) (P41148 whole entry): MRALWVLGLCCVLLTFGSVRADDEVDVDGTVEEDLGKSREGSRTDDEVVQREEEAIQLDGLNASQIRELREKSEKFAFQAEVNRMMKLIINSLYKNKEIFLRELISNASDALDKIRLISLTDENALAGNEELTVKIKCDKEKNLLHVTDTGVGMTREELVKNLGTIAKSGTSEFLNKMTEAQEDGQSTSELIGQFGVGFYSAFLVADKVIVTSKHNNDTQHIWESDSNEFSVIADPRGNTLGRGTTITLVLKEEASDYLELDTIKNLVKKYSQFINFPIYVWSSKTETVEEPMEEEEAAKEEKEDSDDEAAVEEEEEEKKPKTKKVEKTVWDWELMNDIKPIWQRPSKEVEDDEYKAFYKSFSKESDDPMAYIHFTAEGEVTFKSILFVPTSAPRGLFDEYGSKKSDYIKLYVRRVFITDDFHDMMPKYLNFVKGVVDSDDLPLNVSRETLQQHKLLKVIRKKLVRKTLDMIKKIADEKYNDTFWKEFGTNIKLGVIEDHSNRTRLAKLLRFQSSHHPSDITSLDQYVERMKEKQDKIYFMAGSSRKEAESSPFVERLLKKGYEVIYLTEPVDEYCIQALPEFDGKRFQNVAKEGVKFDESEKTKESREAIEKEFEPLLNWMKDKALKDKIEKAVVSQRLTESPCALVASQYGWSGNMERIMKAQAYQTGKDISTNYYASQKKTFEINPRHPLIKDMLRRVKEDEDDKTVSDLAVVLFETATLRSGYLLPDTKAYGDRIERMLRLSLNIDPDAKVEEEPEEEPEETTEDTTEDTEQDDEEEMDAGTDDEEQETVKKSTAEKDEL
Compound,inhibition (Canis lupus familiaris),IC50 [1] [nM],inhibition (INH) [2],other results
Cc1ccc(-c2ccc(N[C@H]3CC[C@H](O)CC3)c(C(N)=O)c2)c(C)c1,91%,1220,Not Active,–
Cc1cccc(C)c1-c1ccc(N[C@H]2CC[C@H](O)CC2)c(C(N)=O)c1,100%,1420,Not Active,–
NC(=O)c1cc(-c2ccccc2)ccc1N[C@H]1CC[C@H](O)CC1,93%,2770,Not Active,–
CCc1ccccc1-c1ccc(N[C@H]2CC[C@H](O)CC2)c(C(N)=O)c1,92%,2060,Not Active,–
COc1ccc(-c2ccc(N[C@H]3CC[C@H](O)CC3)c(C(N)=O)c2)cc1,100%,500,Not Active,–
COc1cccc(-c2ccc(N[C@H]3CC[C@H](O)CC3)c(C(N)=O)c2)c1,100%,4750,Not Active,–
COC(=O)c1c(O)cc(O)c(Cl)c1CCC(=O)NC1=CC(=O)C(OC)=CC1=O,–,–,–,Kd (Endoplasmin [3]): 520 nM; Kd [4]: 870 nM
NC(=O)c1cc(-c2ccc(-n3cccc3)cc2)ccc1N[C@H]1CC[C@H](O)CC1,0%,–,Not Active,–
Cc1ccc(-c2ccc(N[C@H]3CC[C@H](O)CC3)c(C(N)=O)c2)cc1C,100%,710,Not Active,–
COCCNc1ccc(-c2ccc(C(C)C)cc2)cc1C(N)=O,96%,930,Not Active,–
Cc1cccc(-c2ccc(N[C@H]3CC[C@H](O)CC3)c(C(N)=O)c2)c1C,81%,460,Not Active,–
NC(=O)c1cc(-c2ccc(Cl)c(Cl)c2)ccc1N[C@H]1CC[C@H](O)CC1,100%,600,Not Active,–
CC(C)c1ccc(-c2ccc(NC3CCNCC3)c(C(N)=O)c2)cc1,100%,470,Not Active,–
NC(=O)c1cc(-c2cccc(Cl)c2)ccc1N[C@H]1CC[C@H](O)CC1,100%,2030,Not Active,–
CC(C)c1ccc(-c2ccc(NCC3CCCCC3)c(C(N)=O)c2)cc1,inactive,–,Not Active,–
NC(=O)c1cc(-c2cc(Cl)cc(Cl)c2)ccc1N[C@H]1CC[C@H](O)CC1,66%,24700,Not Active,–

Compound,inhibition (Canis lupus familiaris),IC50 [1] [nM],inhibition (INH) [2],other results
CC(C)(C)c1ccc(-c2ccc(N[C@H]3CC[C@H](O)CC3)c(C(N)=O)c2)cc1,100%,790,Not Active,–
CC(C)CNc1ccc(-c2ccc(C(C)C)cc2)cc1C(N)=O,96%,2320,Not Active,–
Cc1cc(C)cc(-c2ccc(N[C@H]3CC[C@H](O)CC3)c(C(N)=O)c2)c1,72%,19700,Not Active,–
CC(C)C[C@H](N)C(=O)N1CCC(Nc2ccc(-c3ccc(C(C)C)cc3)cc2C(N)=O)CC1,89%,480,Not Active,–
CC(C)c1ccc(-c2ccc(NC3CCN(C(=O)C(N)C(C)C)CC3)c(C(N)=O)c2)cc1 (stereo unspecified),91%,450,Not Active,–
Cc1cc(C)c(-c2ccc(N[C@H]3CC[C@H](O)CC3)c(C(N)=O)c2)c(C)c1,100%,1110,Not Active,–
NC(=O)c1cc(-c2ccc3ccccc3c2)ccc1N[C@H]1CC[C@H](O)CC1,75%,12600,Not Active,–
CC(C)c1ccc(-c2ccc(NC3CCCC3)c(C(N)=O)c2)cc1,89%,3110,Not Active,–
C#CCCCn1cnc(N)c2nc(Sc3ccc(C)cc3C)nc1-2,–,–,–,Ratio IC50 (Homo sapiens): > 21; IC50 [7]: > 250000 nM; IC50 (Endoplasmin [8]): 11800 nM
Cc1cccc(-c2ccc(N[C@H]3CC[C@H](O)CC3)c(C(N)=O)c2)c1,100%,1160,Not Active,–
COc1ccccc1-c1ccc(N[C@H]2CC[C@H](O)CC2)c(C(N)=O)c1,89%,11500,Not Active,–
Cc1ccccc1-c1ccc(N[C@H]2CC[C@H](O)CC2)c(C(N)=O)c1,90%,1810,Not Active,–
CC[C@H](C)[C@H](N)C(=O)N1CCC(Nc2ccc(-c3ccc(C(C)C)cc3)cc2C(N)=O)CC1,92%,470,Not Active,–
CCOc1ccc(-c2ccc(N[C@H]3CC[C@H](O)CC3)c(C(N)=O)c2)cc1,100%,490,Not Active,–
NC(=O)c1cc(-c2cccc3ccccc23)ccc1N[C@H]1CC[C@H](O)CC1,0%,–,Not Active,–
NC(=O)c1cc(-c2ccccc2Cl)ccc1N[C@H]1CC[C@H](O)CC1,100%,2720,Not Active,–

# Further lines, with some results ahead:
inhibition (Canis lupus familiaris),IC50 [1] [nM],inhibition (INH) [2],Compound,other results
100%,97,–,CC1(C)CC(=O)c2c(C(F)(F)F)nn(-c3ccc(C(N)=O)c(N[C@H]4CC[C@H](O)CC4)c3)c2C1 [SNX-2112],–
97%,370,Not Active,CC(C)c1ccc(-c2ccc(NC3CCCCC3)c(C(N)=O)c2)cc1,–
100%,340,Not Active,Cc1ccc(-c2ccc(N[C@H]3CC[C@H](O)CC3)c(C(N)=O)c2)cc1,–
100%,73,Not Active,CC(C)c1ccc(-c2ccc(NC3CCOCC3)c(C(N)=O)c2)cc1,–
100%,140,Not Active,NC(=O)c1cc(-c2c(Cl)cccc2Cl)ccc1N[C@H]1CC[C@H](O)CC1,–
100%,310,Not Active,NC(=O)c1cc(-c2cccc(Cl)c2Cl)ccc1N[C@H]1CC[C@H](O)CC1,–
100%,150,Not Active,CC(C)c1ccc(-c2ccc(NC3CCN(C(=O)CCCCCN)CC3)c(C(N)=O)c2)cc1,–
100%,210,Not Active,CC(C)c1ccc(-c2ccc(NC3CCN(C(=O)CN)CC3)c(C(N)=O)c2)cc1,–
100%,20,–,CC(C)c1cc(C(=O)N2Cc3ccc(CN4CCN(C)CC4)cc3C2)c(O)cc1O [ONALESPIB],inhibition (INH) [5]: Active; inhibition (INH) [6]: Active; IC50 (Heat shock protein HSP90): 22 nM
100%,170,Not Active,NC(=O)c1cc(-c2ccc(Cl)cc2)ccc1N[C@H]1CC[C@H](O)CC1,–
96%,220,Not Active,CC(C)c1ccc(-c2ccc(NC3CCN(C(=O)CCN)CC3)c(C(N)=O)c2)cc1,–
100%,55,Not Active,CC(=O)N1CCC(Nc2ccc(-c3ccc(C(C)C)cc3)cc2C(N)=O)CC1,–
88%,370,Not Active,CC(N)C(=O)N1CCC(Nc2ccc(-c3ccc(C(C)C)cc3)cc2C(N)=O)CC1 (stereo unspecified),–
100%,7,Not Active,CCc1ccc(-c2ccc(N[C@H]3CC[C@H](O)CC3)c(C(N)=O)c2)cc1,–
95%,130,Not Active,CC(C)c1ccc(-c2ccc(N[C@H]3CCOC3)c(C(N)=O)c2)cc1,–
100%,53,Not Active,CCCc1ccc(-c2ccc(N[C@H]3CC[C@H](O)CC3)c(C(N)=O)c2)cc1,–
